The source of these data is ChEMBL document CHEMBL1145441, “Synthesis and anti-HIV activity of new metabolically stable alkenyldiarylmethane non-nucleoside reverse transcriptase inhibitors incorporating N-methoxy imidoyl halide and 1,2,4-oxadiazole systems” (J Med Chem, 2007).

Activity calls are given as the source filed them. A value given as a limit tells only on which side of the number the result lay.

Data set [1] deals with Human immunodeficiency virus type 1 reverse transcriptase (Human immunodeficiency virus 1, UniProt Q72547). The data set is described as follows: Inhibition of HIV1 recombinant reverse transcriptase.
Data set [2] relates to Human immunodeficiency virus 1. As to the kind of experiment: Antiviral activity against HIV1 RF in CEM-SS cells by XTT assay. In kind it is functional, organism-based. The conditions noted are these: for EC50: Human immunodeficiency virus 1, RF. The gist of the method:
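HIV-1 RF infection of CEM-SS cells, with protection scored by XTT cytoprotection assay; EC50 defined as 50% effective concentration for inhibiting cytopathicity; means of at least two separate experiments.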
(Tetrazolium assays rely on reduction of a dye to a coloured formazan, in cell work by metabolically active cells.)

For data set [3], the system named is Human immunodeficiency virus 2. The data set is described as follows: Antiviral activity against HIV2 ROD in MT4 cells by MTT assay. In kind it is functional, organism-based. The gist of the method: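 HIV-2 strain ROD infection of MT-4 cells; MTT cytoprotection read-out; EC50 is the 50% effective concentration against virus-induced cytopathicity; mean values from at least two separate experiments.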

Data set [4] in a line: Cytotoxicity against mock-infected CEM-SS cells. To be noted: human. In kind it is cell-based. The procedure, abridged: (§1)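 Mock-infected CEM-SS or MT-4 cells; CC50 defined as 50% cytotoxic concentration; means of at least two separate experiments.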
Data set [5] can be described thus: Cytotoxicity against mock-infected MT4 cells. In kind it is cell-based. The conditions noted are these: human. The gist of the method:
as §1

Data set [6] in a line: Metabolic stability in rat plasma. In kind it is ADME, cell-free. The gist of the method:
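Hydrolytic stability in rat plasma in vitro, with 1,1-diphenylethylene or benzophenone as internal standard; samples followed by HPLC; half-life reported in minutes as mean ± SD of at least two separate experiments.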

For data set [7], the system named is Human immunodeficiency virus 1. As to the kind of experiment: Antiviral activity against HIV1 3B in MT4 cells by MTT assay. In kind it is functional, organism-based. The conditions noted are these: for EC50: Human immunodeficiency virus 1, 3B. The gist of the method:
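Cytoprotection read-out by MTT in MT-4 cells infected with HIV-1 strain IIIB; EC50 taken as the concentration giving 50% inhibition of viral cytopathicity; means of at least two separate experiments.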

In general, IC50 refers to the concentration at which inhibition is half-maximal. A word on the EC50: it is the concentration needed to bring the measured effect to its halfway point. High values mean a less potent agent, low ones a more potent agent. One may read the CC50 as the concentration giving 50% cytotoxicity. A lower CC50 goes with greater toxicity to the cells. For orientation: half-life means the time in which the quantity being followed falls by half. On to `COC(=O)CCCC=C(c1cc(C)c(OC)c(C(=O)OC)c1)c1cc(C)c(OC)c(C(=O)OC)c1`, for which the IC50 in data set [1] turned out to be 1 µM. This compound also registered an EC50 in data set [2] of 0.25 µM. In addition, the result in data set [3] was inactive. For the same compound, the CC50 was determined as 6 µM in data set [4] and 6.1 µM in data set [5]. The half-life in data set [6] was determined as 0.0127 h.

On to `CO/N=C(\F)c1cc(/C(=C\CCCc2nc(C)no2)c2cc(C)c3oc(=O)n(C)c3c2)cc(C)c1OC`, for which the IC50 in data set [1] was 0.67 µM. Further, the EC50 came to 0.7 µM in data set [2] and 0.24 µM in data set [7]. Moreover, the result in data set [3] was inactive. Moreover, the CC50 in data set [4] was 2.9 µM; in data set [5], 12.4 µM. In data set [6], this compound showed a half-life of 60.7 h.

As for `CONC(=O)CCC/C=C(\c1cc(C)c(OC)c(C(=O)NOC)c1)c1cc(C)c2oc(=O)n(C)c2c1`, the IC50 in data set [1] was > 100 µM. Besides, the outcome in data set [2], in data set [7] and in data set [3] was inactive. Further, the CC50 in data set [4] was 5.4 µM; in data set [5], 18.4 µM.

For the compound `CO/N=C(\Br)CCC/C=C(\c1cc(C)c(OC)c(/C(Br)=N/OC)c1)c1cc(C)c2oc(=O)n(C)c2c1`, the IC50 in data set [1] was found to be 0.85 µM. The result in data set [2] and in data set [3] was inactive. This compound also had an EC50 in data set [7] of 6.3 µM. In addition, the results for the CC50 in data set [4] and in data set [5] were 2.1 µM and 13.3 µM, respectively. The same compound displayed a half-life in data set [6] of 2.6 h.

For `CO/N=C(\Cl)CCC/C=C(\c1cc(C)c(OC)c(/C(Cl)=N/OC)c1)c1cc(C)c2oc(=O)n(C)c2c1`, the IC50 in data set [1] amounted to 0.6 µM. Further, the result in data set [2] and in data set [3] was inactive. Moreover, the CC50 in data set [4] came out at 1.3 µM; in data set [5], 3.9 µM. For the same compound, the half-life in data set [6] is 82.8 h.

Take `CONC(=O)c1cc(/C(=C\CCCC(=O)OC(C)(C)C)c2cc(C)c3oc(=O)n(C)c3c2)cc(C)c1OC`: the IC50 in data set [1] is > 100 µM. In addition, the result in data set [2], in data set [7] and in data set [3] was inactive. Besides, the CC50 amounted to 5.2 µM in data set [4] and 16.8 µM in data set [5].

`CO/N=C(\F)c1cc(/C(=C\CCCC(=O)OC)c2cc(C)c3oc(=O)n(C)c3c2)cc(C)c1OC`: the IC50 in data set [1] stood at 0.55 µM. The EC50 was 0.5 µM in data set [2] and 0.29 µM in data set [7]. For the same compound, the result in data set [3] was inactive. The CC50 was 3.9 µM in data set [4] and 21 µM in data set [5]. The half-life in data set [6] turned out to be 0.153 h.

As to `COC(=O)CCC/C=C(\c1cc(C)c(OC)c(C(=O)OC)c1)c1cc(C)c2oc(=O)n(C)c2c1`, the IC50 in data set [1] was found to be 0.02 µM. The compound also registered an EC50 in data set [2] of 0.02 µM. Further, the outcome in data set [3] was inactive. Further, the figures for the CC50 in data set [4] and in data set [5] were 5.1 µM and 16.9 µM, respectively. In data set [6], this compound had a half-life of 0.0217 h.
